Assay outcomes: PubChem, several laboratories
Rpn11 block: inhibitors of human proteasome Rpn11 | AID 588493 | human 26S proteasome, Ub4-pepOG fluorescence polarization; 20S core pre-blocked with epoxomicin | inhibition, % at 20 µM | O00487 | hit rate 0.59% among 360,000;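 active = inhibition at 20 µM, scaled to each plate's controls, above about 33%, limit read from the data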
Target sequence (O00487 whole entry, looked up): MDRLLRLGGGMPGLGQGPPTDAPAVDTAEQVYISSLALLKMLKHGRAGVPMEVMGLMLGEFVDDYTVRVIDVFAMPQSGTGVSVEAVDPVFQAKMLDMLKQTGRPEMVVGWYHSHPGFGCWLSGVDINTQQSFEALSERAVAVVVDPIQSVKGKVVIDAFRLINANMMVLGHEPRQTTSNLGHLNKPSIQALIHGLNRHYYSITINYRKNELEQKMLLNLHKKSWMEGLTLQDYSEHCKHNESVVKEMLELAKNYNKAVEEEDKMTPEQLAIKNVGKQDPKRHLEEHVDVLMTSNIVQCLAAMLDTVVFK
HNF4A DNA FP: change in binding of human HNF4 alpha to DNA; P41235; HNF4a-FITC DNA binding, fluorescence polarization, 1 h; activity change, % at 10 µM; hit rate 0.3% among 360,000; in the data active = activity change above about 30%, passing the limit was not always enough
CSN inh: CSN deneddylation inhibition. hit rate 0.38% among 360,000. Q92905. Purified CSN, SCF-Nedd8-OG deneddylation, fluorescence polarization. inhibition, % at 12.5 µM. AID 651999;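 active = pattern-corrected inhibition above about 35%, with an unprinted fluorescence ratio check between 0.5 and 1.5, limit read from the data, passing the limit was not always enough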;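 also: 0% = enzyme with substrate and 100% = substrate without enzyme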
Target sequence (Q92905 whole entry, looked up, one chain of several): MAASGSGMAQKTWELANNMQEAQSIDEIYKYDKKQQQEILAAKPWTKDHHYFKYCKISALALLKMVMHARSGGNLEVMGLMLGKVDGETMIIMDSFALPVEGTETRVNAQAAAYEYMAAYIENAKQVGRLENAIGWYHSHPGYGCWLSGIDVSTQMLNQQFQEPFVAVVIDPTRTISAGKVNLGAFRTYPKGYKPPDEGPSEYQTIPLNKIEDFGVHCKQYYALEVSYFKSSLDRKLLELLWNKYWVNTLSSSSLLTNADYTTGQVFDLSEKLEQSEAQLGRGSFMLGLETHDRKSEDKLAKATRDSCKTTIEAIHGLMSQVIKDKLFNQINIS
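Test system: Human Csn5 produced in HEK293T cells | Compound: 12.5 µM single point | Times: 90 min, room temperature | Signal: Fluorescence polarization readout | Read-out basis: % inhibition of substrate cleavage by Csn5 | Controls: no-enzyme wells high, enzyme-with-substrate wells low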
Myeloid diff MLP: compounds promoting myeloid differentiation; ER-HoxA9 myeloid progenitors, lysozyme-GFP differentiation, flow cytometry; calls only at 10 µM; AID 624256; hit rate 1% among 360,000;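 active = normalized GFP-positive differentiation at or above the plate's own cutoff, the solvent-only control mean plus 3 SD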;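 also: cells exposed to compound for four days before flow analysis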
TPT1 inh: inhibitors of Candida albicans tRNA 2'-phosphotransferase TPT1. hit rate 0.81% among 300,000. AID 1962. inhibition, % at 5 µM. recombinant caTPT1, FP RNA substrate dephosphorylation;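 active = inhibition above the mean of all tested compounds plus 3 SD, set per screening campaign, cut at about 24% in these data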;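 also: plate controls were DMSO alone for no effect and ferristatin control at 100 nM for full effect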
caTPT1 confirm: TPT1 (C. albicans) inhibition, confirmation | hit rate 74% among 2,400 | inhibition, % at 5 µM | AID 2149 | shares compounds with TPT1 inh | recombinant caTPT1, fluorescence polarization, RNase T1 coupled;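 active = inhibition above the primary screen limit, the mean inhibition of all tested compounds plus 3 SD, cut at about 25% in these data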
RNase T1 counter: blocks Aspergillus oryzae RNase T1, a TPT1 counter-screen. shares compounds with TPT1 inh. RNase T1 cleavage, fluorescence polarization, 1536-well. inhibition, % at 5 µM. hit rate 83% among 2,400. AID 2153;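 active = inhibition above the solvent-only control well mean plus 3 SD, limit set per screening run, cut at about 23% in these data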;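 also: plate controls were DMSO wells with enzyme for no effect and wells without RNase T1 for full effect; inhibitors block cleavage so intact labeled substrate keeps polarization high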
* hit, by the source's call. An excerpt weighted towards active compounds, which were near 2.3% of everything screened.

What do the screens show for `O=C(/C=C/c1ccc2ccccc2n1)c1cc(Cl)ccc1O`?
HNF4A DNA FP: 27; CSN inh: 18; Myeloid diff MLP: active; TPT1 inh: 44*; caTPT1 confirm: 46*; RNase T1 counter: 59*

Results for NC(=O)c1ccc(N2CCN(c3ccccc3O)CC2)c([N+](=O)[O-])c1 ?
Rpn11 block: 5; HNF4A DNA FP: 3; CSN inh: -6; Myeloid diff MLP: inactive; TPT1 inh: 3

What do the screens show for `Cn1nc(C(=O)NCC2COc3ccccc3O2)c2ccccc2c1=O` (stereo unspecified)?
Rpn11 block: -4; HNF4A DNA FP: 3; CSN inh: -2; Myeloid diff MLP: inactive

How did CCCCn1nnnc1C1(C)CCC(=O)N1Cc1ccc(C)cc1 (stereo unspecified) do in these assays?
HNF4A DNA FP: 2; CSN inh: 1; Myeloid diff MLP: inactive

What do the screens show for `CCCN1C(=O)/C(=C/c2ccncc2)SC1=S`?
Rpn11 block: -6; HNF4A DNA FP: 0; CSN inh: -7; Myeloid diff MLP: inactive; TPT1 inh: 0

What do the screens show for `O=C(c1ccco1)N1CCN(Cc2nnc(-c3cccc(Cl)c3)o2)CC1`?
Rpn11 block: -5; HNF4A DNA FP: 0; CSN inh: -3; Myeloid diff MLP: inactive; TPT1 inh: 1

Results for O=C1/C(=C/c2ccccc2)Nc2ccccc21 ?
HNF4A DNA FP: 15; CSN inh: -5; Myeloid diff MLP: inactive; TPT1 inh: 63*; caTPT1 confirm: 64*; RNase T1 counter: 70*

Results for O=S(=O)(NCCc1ccc2c(c1)OCCO2)c1cccs1 ?
Rpn11 block: 17; HNF4A DNA FP: 24; CSN inh: 11; Myeloid diff MLP: inactive; TPT1 inh: 26*; caTPT1 confirm: 20; RNase T1 counter: 27*

Results for CC1CCCN(c2sc(S(C)(=O)=O)nc2S(=O)(=O)c2ccc(Cl)cc2)C1 (stereo unspecified) ?
Rpn11 block: -5; HNF4A DNA FP: -4; CSN inh: -1; Myeloid diff MLP: inactive; TPT1 inh: -2

What do the screens show for `CN(C)/N=C/C=C1\CC/C(=C\c2ccc(Br)cc2)C1=O`?
Rpn11 block: 32; HNF4A DNA FP: 29; CSN inh: 22; Myeloid diff MLP: inactive; TPT1 inh: 77*; caTPT1 confirm: 55*; RNase T1 counter: 66*

What do the screens show for `O=C(NC1CCSC1=O)c1cccc(Cl)c1` (stereo unspecified)?
Rpn11 block: -5; HNF4A DNA FP: 3; CSN inh: -3; Myeloid diff MLP: inactive; TPT1 inh: 31*; caTPT1 confirm: 6; RNase T1 counter: 8

What do the screens show for `Cn1cccc1/C=C1/SC(=S)N(CC(=O)O)C1=O`?
HNF4A DNA FP: 81*; CSN inh: 50*; Myeloid diff MLP: inactive; TPT1 inh: 89*; caTPT1 confirm: 110*; RNase T1 counter: 120*

What do the screens show for `Cc1cccc(C(=O)N2CCNC(=O)C2CC(=O)Nc2cccc(Cl)c2)c1` (stereo unspecified)?
Rpn11 block: -11; HNF4A DNA FP: 1; CSN inh: 0; Myeloid diff MLP: inactive; TPT1 inh: 24*; caTPT1 confirm: -2; RNase T1 counter: 3

Results for CNC(=O)c1c(NC(=O)c2ccc(S(=O)(=O)N3CCCCC3)cc2)sc2c1CCN(C(C)C)C2 ?
Rpn11 block: 36; HNF4A DNA FP: 14; CSN inh: 11; Myeloid diff MLP: inconclusive; TPT1 inh: 29*; caTPT1 confirm: 30*; RNase T1 counter: 39*

How did CCN1CC2=C(OC(N)=C(C#N)C2c2cccs2)/C(=C/c2cccs2)C1 (stereo unspecified) do in these assays?
Rpn11 block: 38; HNF4A DNA FP: 10; CSN inh: 18; Myeloid diff MLP: inactive; TPT1 inh: 34*; caTPT1 confirm: 25*; RNase T1 counter: 36*

How did O=C(CC1Nc2ccccc2NC1=O)c1ccccc1 (stereo unspecified) do in these assays?
TPT1 inh: 73*; caTPT1 confirm: 62*; RNase T1 counter: 73*

Results for CN(C)c1ccc(/C=C(\Cl)c2nc3ccccc3s2)cc1 ?
HNF4A DNA FP: 46*; CSN inh: 23; Myeloid diff MLP: inactive; TPT1 inh: 73*; caTPT1 confirm: 84*; RNase T1 counter: 91*

Results for O=Cc1ccc(-n2nncc2-c2ccc([N+](=O)[O-])cc2)cc1 ?
Rpn11 block: 2; HNF4A DNA FP: -2; CSN inh: -3; Myeloid diff MLP: inactive; TPT1 inh: -2

Results for O=C(NCc1ccc(F)cc1)C1CCN(S(=O)(=O)c2ccc(Br)s2)CC1 ?
Rpn11 block: -4; HNF4A DNA FP: 1; CSN inh: 0; Myeloid diff MLP: inactive; TPT1 inh: -5

Results for O=C(Cn1ncc2c(=O)oc3ccccc3c21)N1CCN(C(=O)c2ccco2)CC1 ?
Rpn11 block: -1; HNF4A DNA FP: -1; CSN inh: -3; Myeloid diff MLP: inactive; TPT1 inh: -4

What do the screens show for `Cn1cc(CNCc2ccccc2OCC(O)CN2CCc3ccccc3C2)cn1` (stereo unspecified)?
Rpn11 block: -1; HNF4A DNA FP: 3; CSN inh: -6; Myeloid diff MLP: inactive; TPT1 inh: 26*; caTPT1 confirm: 9; RNase T1 counter: 12

How did COc1ccc(NC(=O)CSc2nnc(-c3cccs3)n2N)c(OC)c1 do in these assays?
Rpn11 block: 3; HNF4A DNA FP: 6; CSN inh: 8; Myeloid diff MLP: inactive; TPT1 inh: -1

Results for CCOc1ccc(C2CC(c3c(O)c4ccccc4oc3=O)=NN2c2ccccc2)cc1OC (stereo unspecified) ?
HNF4A DNA FP: 64; CSN inh: 64; Myeloid diff MLP: inactive; TPT1 inh: 69*; caTPT1 confirm: 80*; RNase T1 counter: 82*

Results for Cc1ccccc1-n1c(C)cc(/C=N/Nc2ccc([N+](=O)[O-])cn2)c1C ?
Rpn11 block: 22; HNF4A DNA FP: 11; CSN inh: 6; Myeloid diff MLP: inactive; TPT1 inh: 38*; caTPT1 confirm: 41*; RNase T1 counter: 56*

How did O=c1[nH]c(-c2ccc(F)cc2)nc2c1sc(=S)n2-c1ccccc1 do in these assays?
Rpn11 block: 1; HNF4A DNA FP: -1; CSN inh: 12; Myeloid diff MLP: inactive; TPT1 inh: -1

How did COc1ccc(/C=C(/NC(=O)c2cccc([N+](=O)[O-])c2)C(=O)O)cc1 do in these assays?
Rpn11 block: 6; HNF4A DNA FP: 1; CSN inh: 4; Myeloid diff MLP: inactive; TPT1 inh: 0
